Source: PubChem BioAssay
This is one part of a sample in which hits are shown more often than they occur.
ABCG2 inh: ABCG2 efflux pump inhibitors, primary screen, multiplex with ABCB1, IgMXP3 cells, flow cytometry; Broad substrate specificity ATP-binding cassette transporter ABCG2 (Homo sapiens), Q9UNQ0; JC-1 efflux; inhibition, % at 6.6 µM; hit rate 0.1% among 190,000;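 active = inhibition above 80%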;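 note: 0% = DMSO and 100% = nicardipine control wells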
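Measure – % inhibition of efflux relative to nicardipine and DMSO · Test system – ABCG2 IgMXP3 and barcoded ABCB1 CCRF-Adr cell mix · Control set – nicardipine as high control, DMSO as low control · Compound – one concentration, 6.6 µM final · Signal – flow cytometry of retained JC-1 fluorescence · Timing – 10 min exposure at 25 °C with rotation, no wash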
FLuc act counter: FLuc activators, initial screening, artefact control for FLuc-dependent activation tests, biochemical, ATPlite luminescence; ATPlite luciferase biochemical, 10 min; 0 = ATP-free wells, 1 = DMSO control; 200,000 tested, under 10 active; activation factor at 10 µM; AID 1027, 2008; Luciferin 4-monooxygenase (Photinus pyralis), P08659;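 active = luciferase activation factor, scaled between plate controls, of at least 2 with compound at 10 µM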
Target sequence (P08659 whole entry, looked up): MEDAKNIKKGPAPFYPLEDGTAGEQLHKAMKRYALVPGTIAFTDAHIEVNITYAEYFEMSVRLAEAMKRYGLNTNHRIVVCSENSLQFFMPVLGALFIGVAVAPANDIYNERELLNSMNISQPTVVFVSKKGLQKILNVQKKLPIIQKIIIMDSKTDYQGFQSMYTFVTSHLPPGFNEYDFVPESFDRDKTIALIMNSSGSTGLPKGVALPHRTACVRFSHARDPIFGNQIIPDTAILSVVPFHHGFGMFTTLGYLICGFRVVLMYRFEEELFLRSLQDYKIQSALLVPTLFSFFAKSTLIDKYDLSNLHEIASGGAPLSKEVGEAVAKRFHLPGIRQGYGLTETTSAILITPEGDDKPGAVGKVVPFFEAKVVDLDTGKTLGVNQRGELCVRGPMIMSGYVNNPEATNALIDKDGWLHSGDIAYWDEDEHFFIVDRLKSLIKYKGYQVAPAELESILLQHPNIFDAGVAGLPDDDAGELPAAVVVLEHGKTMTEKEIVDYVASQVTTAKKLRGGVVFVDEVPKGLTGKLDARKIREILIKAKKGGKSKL
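Material: Luciferase/luciferin reagent mix | Doses: Test compounds dosed from 2 mM stocks in 100% DMSO | Timing: 10 min incubation after luciferase reagent addition, room temperature | Measured by: Luminescence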
Diaphorase act: compounds boosting diaphorase resazurin reduction – biochemical, uHTS, resorufin fluorescence, counter-screen for diaphorase-coupled primary assays, primary screen | Diaphorase/resazurin coupled assay, 16 min; stronger effect = higher value; 1 = vehicle wells, 0 = NADH-free wells | activation factor at 20 µM | hit rate 0.005% among 190,000 | AID 1229, 2008;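 active = diaphorase activity raised at least twofold by the compound at 20 µM; inactive = activation factor below 2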
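Material: Clostridium kluyveri diaphorase, purified enzyme; Quantity: enzyme 0.07 U/mL final; Medium: HEPES pH 7.4 buffer with MgCl2 and Tween 20; Dosing: single compound dose of 20 µM, 1% DMSO final; Schedule: 16 min reaction at room temperature; Measured by: red resorufin fluorescence at 544/590 nm excitation/emission.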
ABCB6 inh 2: ABCB6 transporter inhibitors, primary screen, K562-ABCB6 cells, flow cytometry, MLPCN library; ATP-binding cassette sub-family B member 6 (Homo sapiens), Q9NP58; K562-ABCB6 porphyrin accumulation, 1 h; stronger effect = lower value; fluorescence ratio to DMSO, % at 10 µM; hit rate 0.19% among 360,000; AID 602162, 2011;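 active = fluorescence ratio to DMSO below 75%, the collection mean minus 3 SD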;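 note: signal is porphyrin accumulated inside mitochondria; 100% equals median channel fluorescence of DMSO control wells; lower ratio means ABCB6 inhibition with less porphyrin fluorescence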
ABCB1 block: ABCB1 efflux pump inhibitors, primary screen, cell-based, multiplex, flow cytometry, ABCG2 counter-screen. hit rate 0.067% among 190,000. CCRF-Adr cells, JC-1 efflux. AID 1326, 2008. inhibition, % at 6.6 µM; in the data active = inhibition above about 40%;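 note: 0% = vehicle and 100% = reference inhibitor; higher value means more JC-1 retained so stronger ABCB1 efflux block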
FLuc inhib CS: firefly luciferase enzyme inhibitors, primary screen, artefact control for luciferase-based inhibitor screens, biochemical, luminescence, ATPLite; 10 min; Luciferin 4-monooxygenase (Photinus pyralis), P08659; inhibition, % at 10 µM; hit rate 1.5% among 200,000;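 active = inhibition above about 50% when tested at 10 µM, limit read from the data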
The depositor's hits bear a star.

How did O=C(Nc1nc2ccccc2[nH]1)c1cc(F)cc(F)c1 do in these assays?
ABCB6 inh 2: 98

Results for COc1cc2c(cc1OC)C(c1ccc(-c3ccccc3Cl)o1)=NCC2 ?
ABCG2 inh: 8; FLuc act counter: 0.4; Diaphorase act: 0.9; ABCB6 inh 2: 100; ABCB1 block: 2; FLuc inhib CS: 62*

Results for COc1cccc(N2CCN(S(=O)(=O)c3ccc4ccccc4c3)CC2)c1 ?
ABCB6 inh 2: 89

How did CC(C)COc1ccc(-c2nnc(-c3ccco3)o2)cc1 do in these assays?
ABCG2 inh: 19; FLuc act counter: 0.4; Diaphorase act: 1; ABCB6 inh 2: 91; ABCB1 block: 0; FLuc inhib CS: 60*

How did COc1ccc(Cc2nc3c4c(ncn3n2)Oc2c(ccc3ccccc23)C4c2ccc(OC)c(OC)c2)cc1 (centres undefined) do in these assays?
ABCG2 inh: 7; FLuc act counter: 1; Diaphorase act: 0.9; ABCB6 inh 2: 100; ABCB1 block: 12; FLuc inhib CS: -2

What do the screens show for `Cc1cc(C)c(C#N)c(SCc2nnc(-c3ccccc3[N+](=O)[O-])o2)n1`?
ABCG2 inh: 11; FLuc act counter: 0.9; Diaphorase act: 0.7; ABCB6 inh 2: 95; ABCB1 block: 2; FLuc inhib CS: 6

What do the screens show for `C(=N\Nc1ncnc2ccccc12)/c1ccccc1`?
ABCG2 inh: 0; FLuc act counter: 0.3; Diaphorase act: 1.1; ABCB6 inh 2: 101; ABCB1 block: 0; FLuc inhib CS: 74*

What do the screens show for `CSc1ccc(CNC(=O)C2Cc3cc(S(=O)(=O)N4CCCC4)ccc3N2C(C)=O)cc1` (centres undefined)?
ABCB6 inh 2: 97

What do the screens show for `O=C(Nc1ccn(Cc2ccccc2)n1)c1ccc2c(c1)OCO2`?
ABCG2 inh: 5; FLuc act counter: 0.4; Diaphorase act: 0.9; ABCB6 inh 2: 96; ABCB1 block: -1; FLuc inhib CS: 58*

How did CCCCN1C=CC(=C2C(=O)c3ccccc3C2=O)C=C1 do in these assays?
ABCG2 inh: 13; FLuc act counter: 0; Diaphorase act: 1; ABCB6 inh 2: 101; ABCB1 block: 1; FLuc inhib CS: 98*

What do the screens show for `COc1ccc(N/N=C(/N=Nc2nc(C)cc(=O)[nH]2)c2ccccc2)cc1`?
ABCG2 inh: 7; FLuc act counter: 0.3; Diaphorase act: 1.1; ABCB6 inh 2: 95; ABCB1 block: 3; FLuc inhib CS: 73*

What do the screens show for `COc1ccc(-c2nc3ccccc3n2OCC(=O)O)cc1`?
ABCG2 inh: 15; FLuc act counter: 0.3; Diaphorase act: 1; ABCB6 inh 2: 101; ABCB1 block: 3; FLuc inhib CS: 72*

What do the screens show for `O=C(NCc1ccccc1Cl)C1CCN(S(=O)(=O)N2CCC3(CC2)OCCO3)CC1`?
ABCG2 inh: 3; FLuc act counter: 1.1; Diaphorase act: 0.9; ABCB6 inh 2: 95; ABCB1 block: 1; FLuc inhib CS: -10

Results for CCc1ccc(NC(=O)Nc2cccc(OC)c2)cc1 ?
ABCG2 inh: -2; FLuc act counter: 0.5; Diaphorase act: 0.9; ABCB6 inh 2: 101; ABCB1 block: -1; FLuc inhib CS: 52*

What do the screens show for `O=C(N/N=C/C(Br)=C\c1ccccc1)c1n[nH]c2c1CCC2`?
ABCG2 inh: -1; FLuc act counter: 0.6; Diaphorase act: 0.9; ABCB6 inh 2: 106; ABCB1 block: 0; FLuc inhib CS: 42

How did COc1ccc(-c2cn3cccnc3n2)cc1F do in these assays?
ABCG2 inh: 30; FLuc act counter: 0.4; Diaphorase act: 0.9; ABCB6 inh 2: 100; ABCB1 block: 3; FLuc inhib CS: 57*

How did COc1ccc(NCC(=O)N/N=C/C=C/c2ccccc2[N+](=O)[O-])cc1 do in these assays?
ABCG2 inh: 3; FLuc act counter: 1; Diaphorase act: 0.8; ABCB6 inh 2: 93; ABCB1 block: 1; FLuc inhib CS: 1

How did COc1ccccc1/C=N/OC(=O)c1ccc(F)cc1 do in these assays?
ABCG2 inh: 1; FLuc act counter: 0.3; Diaphorase act: 0.8; ABCB6 inh 2: 96; ABCB1 block: 0; FLuc inhib CS: 74*

How did CC(C)(C)C(=O)Nc1ccc(N=Nc2ccccc2)cc1 do in these assays?
ABCG2 inh: 28; FLuc act counter: 0.1; Diaphorase act: 0.9; ABCB6 inh 2: 98; ABCB1 block: 1; FLuc inhib CS: 90*

How did CC1(C)CC(=O)c2sc(NC(=O)c3cccs3)nc2C1 do in these assays?
ABCG2 inh: 22; FLuc act counter: 0.1; Diaphorase act: 0.9; ABCB6 inh 2: 91; ABCB1 block: 1; FLuc inhib CS: 95*

What do the screens show for `Cc1ccc(SCc2nc3ccccc3[nH]2)cc1`?
ABCG2 inh: 15; FLuc act counter: 0.5; Diaphorase act: 0.9; ABCB6 inh 2: 99; ABCB1 block: 1; FLuc inhib CS: 54*

What do the screens show for `N/C(=N\OC(=O)c1ccc2c(c1)OCO2)c1cccc(Br)c1`?
ABCG2 inh: -1; FLuc act counter: 0; Diaphorase act: 0.7; ABCB6 inh 2: 97; ABCB1 block: -1; FLuc inhib CS: 96*

What do the screens show for `COc1ccc(N(CC(C)C)S(=O)(=O)c2nnc(NC(=O)c3ccco3)s2)cc1`?
ABCB6 inh 2: 95

Results for CC(C)(C)NC(=O)CN1C(=O)NC(c2ccccc2)(c2ccccc2)C1=O ?
ABCB6 inh 2: 98

Results for Fc1ccc(-n2nnc(-c3cccnc3)n2)cc1 ?
ABCG2 inh: 3; FLuc act counter: 0.8; Diaphorase act: 1; ABCB6 inh 2: 95; ABCB1 block: 0; FLuc inhib CS: 15

Results for N/C(=N\OC(=O)c1cccc([N+](=O)[O-])c1)c1ccccn1 ?
ABCG2 inh: 2; FLuc act counter: 0.3; Diaphorase act: 1; ABCB6 inh 2: 103; ABCB1 block: 0; FLuc inhib CS: 67*

Results for Cc1cccc(Nc2nc3c(s2)CCCC3)c1 ?
ABCG2 inh: -1; FLuc act counter: 0.9; Diaphorase act: 0.9; ABCB6 inh 2: 99; ABCB1 block: 0; FLuc inhib CS: 12

How did COc1ccc(C(=O)NNC(=S)NC(=O)c2ccc(OC)cc2)cc1 do in these assays?
ABCB6 inh 2: 95

How did Cc1cc(NC(=O)c2cc(S(=O)(=O)N3CCCCC3)ccc2C)no1 do in these assays?
ABCB6 inh 2: 107

How did C/C(=N/NS(=O)(=O)c1ccc(CC(C)C)cc1)c1ccncc1 do in these assays?
ABCB6 inh 2: 99
